Test results taken from ChEMBL document CHEMBL3259792 (Eur J Med Chem, 2014).

What was measured:
[1] = target: Human immunodeficiency virus type 1 reverse transcriptase (Human immunodeficiency virus 1, UniProt Q72547, L100I); experiment: Inhibition of HIV1 wild-type reverse transcriptase L100I mutant using [3H]dTTP by scintillation counting
Procedure, shortened: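 RNA-dependent DNA polymerase activity of recombinant RT (2–4 nM) on poly(rA)/oligo(dT) 10:1 with [3H]dTTP (1 Ci/mmol). Incubation at 37 °C. Acid-insoluble radioactivity collected on GF/C filters after 5% cold TCA, counted by scintillation.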

[2] = Cytotoxicity against human MT4 cells assessed as cell viability by MTT assay; type: cell-based
Procedure, shortened: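 Mock-infected MT-4 cells exposed to a range of compound concentrations. Viable cells measured by MTT colorimetry at day 5. CC₅₀ = concentration causing 50% death of non-infected cells. Means of two to three independent experiments, each in triplicate.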

[3] = tested on: Human immunodeficiency virus 1; experiment: Antiviral activity against HIV1 NL4.3 infected in human MT4 cells assessed as inhibition of virus-induced cell death measured after 5 days of infection by MTT method; type: functional, organism-based; details: Human immunodeficiency virus 1, NL4.3, MT4, 120 h
Procedure, shortened: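 Lymphoid MT-4 cells (NIH AIDS Reagent Program) infected with HIV-1 NL4-3 in the presence of varying compound concentrations. On day 5 post-infection, viable cells were counted by MTT tetrazolium colorimetry. EC₅₀ = concentration inhibiting virus-induced cell death by 50%. Means of two to three independent experiments, each in triplicate.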

[4] = tested on: Human immunodeficiency virus 1; experiment: Antiviral activity against HIV1 harboring reverse transcriptase […] mutant infected in human MT4 cells assessed as inhibition of virus-induced cell death measured after 5 days of infection by MTT method; type: functional, organism-based; details: Human immunodeficiency virus 1, MT4, 120 h
Procedure, shortened: (§1)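 MT-4 cells infected with the named NNRTI-resistant HIV-1 RT mutant strain, in the presence of a range of compound concentrations. Viable cells counted at day 5 post-infection by tetrazolium (MTT) colorimetry. […] Mean of 2–3 independent experiments, each in triplicate.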

[5] = tested on: Human immunodeficiency virus 1; experiment: Ratio of efavirenz EC50 to compound EC50 for HIV1 harboring reverse transcriptase Y181C mutant infected in human MT4 cells; type: functional
[6] = tested on: Human immunodeficiency virus 1; experiment: Ratio of efavirenz EC50 to compound EC50 for HIV1 harboring reverse transcriptase K103N mutant infected in human MT4 cells; type: functional
[7] = tested on: Human immunodeficiency virus 1; experiment: Ratio of EC50 for HIV1 harboring reverse transcriptase Y181C mutant to EC50 for wild type HIV1 NL4.3; type: functional
Procedure, shortened: (§2)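 Fold change is the EC50 against the named mutant strain divided by the EC50 against wild-type HIV-1 NL4-3. […] Means of 2–3 independent experiments in triplicate.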

[8] = tested on: Human immunodeficiency virus 1; experiment: Antiviral activity against HIV1 harboring reverse transcriptase Y181C mutant infected in human MT4 cells assessed as inhibition of virus-induced cell death measured after 5 days of infection by MTT method; type: functional, organism-based; details: Human immunodeficiency virus 1, MT4, 120 h; procedure, shortened: as §1
[9] = tested on: Human immunodeficiency virus 1; experiment: Ratio of AZT EC50 to compound EC50 for HIV1 harboring reverse transcriptase K103N mutant infected in human MT4 cells; type: functional
[10] = target: Human immunodeficiency virus type 1 reverse transcriptase (Human immunodeficiency virus 1, UniProt Q72547, K103N); experiment: Inhibition of HIV1 wild-type reverse transcriptase K103N mutant using [3H]dTTP by scintillation counting
[11] = tested on: Human immunodeficiency virus 1; experiment: Antiviral activity against HIV1 3B infected in human CEM cells assessed as protection of cells monitored by giant cell formation by microscopy; type: functional, organism-based; details: Human immunodeficiency virus 1, 3B, CCRF-CEM
Procedure, shortened: (§3)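 Human CEM cultures (~3 × 10⁵ cells/mL) infected with ~100 CCID₅₀ per mL of HIV-1 IIIB or HIV-2 ROD, seeded with serial compound dilutions. Incubated 4 days at 37 °C; syncytium (giant cell) formation scored by microscopy. EC₅₀ = concentration protecting cells from viral cytopathicity by 50%. Means of two to three independent experiments, each in triplicate.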

[12] = tested on: Human immunodeficiency virus 2; experiment: Antiviral activity against HIV-2 ROD infected in human CEM cells assessed as protection of cells monitored by giant cell formation by microscopy; type: functional, organism-based; details: Human immunodeficiency virus 2, ISOLATE ROD, CCRF-CEM; procedure, shortened: as §3
[13] = tested on: Human immunodeficiency virus 1; experiment: Ratio of EC50 for HIV1 harboring reverse transcriptase K103N/Y181C double mutant to EC50 for wild type HIV1 NL4.3; type: functional; procedure, shortened: as §2
[14] = tested on: Human immunodeficiency virus 1; experiment: Antiviral activity against HIV1 harboring reverse transcriptase K103N/Y181C double mutant infected in human MT4 cells assessed as inhibition of virus-induced cell death measured after 5 days of infection by MTT method; type: functional, organism-based; details: Human immunodeficiency virus 1, MT4, 120 h; procedure, shortened: as §1
[15] = tested on: Human immunodeficiency virus 1; experiment: Antiviral activity against HIV1 harboring reverse transcriptase K103N mutant infected in human MT4 cells assessed as inhibition of virus-induced cell death measured after 5 days of infection by MTT method; type: functional, organism-based; details: Human immunodeficiency virus 1, MT4, 120 h; procedure, shortened: as §1
[16] = tested on: Human immunodeficiency virus 1; experiment: Ratio of EC50 for HIV1 harboring reverse transcriptase […] mutant to EC50 for wild type HIV1 NL4.3; type: functional; procedure, shortened: as §2
[17] = tested on: Human immunodeficiency virus 1; experiment: Ratio of EC50 for HIV1 harboring reverse transcriptase K103N mutant to EC50 for wild type HIV1 NL4.3; type: functional; procedure, shortened: as §2
[18] = target: T1, Human immunodeficiency virus type 1 reverse transcriptase (Human immunodeficiency virus 1, UniProt Q72547); experiment: Inhibition of HIV1 wild-type reverse transcriptase Y181I/Y181C mutant using [3H]dTTP by scintillation counting
[19] = Selectivity index, ratio of CC50 for human MT4 cells to EC50 for HIV1 NL4.3 infected in human MT4 cells; type: toxicity, cell-based; details: read-out: Ratio CC50/EC50
Procedure, shortened: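 Ratio CC₅₀/EC₅₀. CC₅₀ is from mock-infected MT-4 cells and EC₅₀ from HIV-1 NL4-3-infected MT-4 cells, both read by MTT at day 5 post-infection.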

[20] = target: T1, Human immunodeficiency virus type 1 reverse transcriptase; experiment: Inhibition of HIV1 wild-type reverse transcriptase using [3H]dTTP by scintillation counting
[21] = tested on: Human immunodeficiency virus 1; experiment: Ratio of efavirenz EC50 to compound EC50 for HIV1 harboring reverse transcriptase L100I mutant infected in human MT4 cells; type: functional
[22] = tested on: Human immunodeficiency virus 1; experiment: Antiviral activity against HIV1 harboring reverse transcriptase Y188L mutant infected in human MT4 cells assessed as inhibition of virus-induced cell death measured after 5 days of infection by MTT method; type: functional, organism-based; details: Human immunodeficiency virus 1, MT4, 120 h; procedure, shortened: as §1
[23] = target: Human immunodeficiency virus type 1 reverse transcriptase (Human immunodeficiency virus 1, UniProt Q72547, V106A); experiment: Inhibition of HIV1 wild-type reverse transcriptase V106A mutant using [3H]dTTP by scintillation counting
[24] = tested on: Human immunodeficiency virus 1; experiment: Ratio of EC50 for HIV1 harboring reverse transcriptase Y188L mutant to EC50 for wild type HIV1 NL4.3; type: functional; procedure, shortened: as §2
[25] = tested on: Human immunodeficiency virus 1; experiment: Ratio of efavirenz EC50 to compound EC50 for HIV1 harboring reverse transcriptase Y188L mutant infected in human MT4 cells; type: functional
[26] = tested on: Human immunodeficiency virus 1; experiment: Ratio of EC50 for HIV1 harboring reverse transcriptase K103N mutant to EC50 for wild type HIV1 3B; type: functional

Structure (SMILES)	IC50 [1] [µM]	CC50 [2] [µM]	EC50 [3] [µM]	EC50 [4] [µM]	Ratio EC50 [7]	EC50 [8] [µM]	IC50 [10] [µM]	EC50 [11] [µM]	EC50 [12] [µM]	Ratio EC50 [13]	EC50 [14] [µM]	EC50 [15] [µM]	Ratio EC50 [16]	Ratio EC50 [17]	IC50 [18] [µM]	selectivity ratio [19]	IC50 [20] [µM]	Ratio EC50 [21]	EC50 [22] [µM]	Ratio EC50 [24]	also measured
Cc1cc(C)cc(S(=O)(=O)c2c(C(=O)NCc3cccc(F)c3)[nH]c3ccc(Cl)cc23)c1	0.04	> 53.1	0.00068	0.005	6.3	0.0043	0.16	0.0043	> 10	20391	13.9	0.0044	7.4	6.5	> 20	> 78100	0.07	10	–	–	Ratio EC50 [5]: 37; Ratio EC50 [6]: >546; Ratio EC50 [9]: > 3
Cc1cc(C)cc(S(=O)(=O)c2c(C(=O)N[C@H](C)c3ccccc3)[nH]c3ccc(Cl)cc23)c1	0.05	–	0.0021	–	41	0.086	0.09	–	–	795	1.67	0.0043	–	2	2.53	–	0.039	–	0.193	92	IC50 [23]: 0.065 µM
Cc1cc(C)cc(S(=O)(=O)c2c(C(=O)NCc3ccccc3[N+](=O)[O-])[nH]c3ccc(Cl)cc23)c1	–	> 50.2	0.0008	–	20	0.016	0.023	–	–	2335	1.87	0.006	–	7.5	> 20	> 62800	0.023	–	0.281	351	Ratio EC50 [25]: 2.7
Cc1cc(C)cc(S(=O)(=O)c2c(C(=O)NC(C)Cc3ccccc3)[nH]c3ccc(Cl)cc23)c1 (racemic)	–	–	–	0.38	>11	> 1	–	0.091	–	23	> 2.08	0.53	4.2	–	–	–	–	–	> 1	>11	Ratio EC50 [26]: 5.8
Cc1cc(C)cc(S(=O)(=O)c2c(C(=O)NCc3ccccc3F)[nH]c3ccc(Cl)cc23)c1	0.07	> 53.1	0.00068	0.0054	324	0.22	0.1	0.0036	> 2	3153	2.14	0.0078	7.9	11.5	> 20	> 78100	0.18	10	–	–	–
Cc1cc(C)cc(S(=O)(=O)c2c(C(=O)NC(C)c3ccccc3)[nH]c3ccc(Cl)cc23)c1 (racemic)	0.07	> 53.5	0.0006	0.026	1200	0.72	0.54	0.016	> 10	5445	3.27	0.033	43	55	8.23	> 206000	0.04	–	–	–	IC50 [23]: 0.05 µM
Cc1cc(C)cc(S(=O)(=O)c2c(C(=O)NCc3ccc(N)cc3)[nH]c3ccc(Cl)cc23)c1	–	6.37	0.00021	–	52	0.011	0.034	–	–	2847	0.598	0.0042	–	20	0.201	–	0.0077	–	0.491	2338	Ratio EC50 [6]: > 546; Ratio EC50 [9]: >3; Ratio EC50 [25]: 1.5
Cc1cc(C)cc(S(=O)(=O)c2c(C(=O)NCc3ccc(F)cc3)[nH]c3ccc(Cl)cc23)c1	0.03	> 53.1	0.0011	0.0059	145	0.16	0.024	0.0053	> 10	45750	50.3	0.016	5.4	14.5	> 20	> 48300	0.026	10	–	–	–
Cc1cc(C)cc(S(=O)(=O)c2c(C(=O)NCCc3ccccc3Cl)[nH]c3ccc(Cl)cc23)c1	0.27	45	0.004	0.024	63	0.25	3.14	0.0094	> 10	11243	45	0.037	6	9.3	> 20	11200	0.131	–	–	–	–
Cc1cc(C)cc(S(=O)(=O)c2c(C(=O)N[C@@H](C)c3ccccc3)[nH]c3ccc(Cl)cc23)c1	0.08	–	0.0063	–	550	3.47	9.4	–	–	>5778	> 36.4	0.128	–	20	> 20	–	0.05	–	> 36.4	>5778	IC50 [23]: 0.028 µM
